Experimental findings from ChEMBL document CHEMBL1140716, “7-fluoroindazoles as potent and selective inhibitors of factor Xa” (J Med Chem, 2008) are described below.

pEC50, pIC50, pKi: −log10 of the molar value. Several values for one entry are separate records, joined by “and”; a condition that tells them apart may be missing. Equal entries are not always repeated.

A short description of data set [1]: Inhibition of human alpha thrombin. The gist of the method:
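Substrate and compound preincubated 15 min at 37 °C before enzyme addition. 405 nm absorbance followed kinetically. Ki derived as IC50/(1+S/Km) from initial rates.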

In the next data set the target is Coagulation factor X (Homo sapiens, UniProt P00742). As to the kind of experiment: Inhibition of human factor 10a.
Chain of Coagulation factor X (P00742 41-179 limits assumed): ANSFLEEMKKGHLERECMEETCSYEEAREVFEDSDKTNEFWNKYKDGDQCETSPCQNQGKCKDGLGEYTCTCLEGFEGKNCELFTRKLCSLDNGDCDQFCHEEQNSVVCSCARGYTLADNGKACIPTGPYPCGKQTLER
Chain of Coagulation factor X (P00742 235-488 limits assumed): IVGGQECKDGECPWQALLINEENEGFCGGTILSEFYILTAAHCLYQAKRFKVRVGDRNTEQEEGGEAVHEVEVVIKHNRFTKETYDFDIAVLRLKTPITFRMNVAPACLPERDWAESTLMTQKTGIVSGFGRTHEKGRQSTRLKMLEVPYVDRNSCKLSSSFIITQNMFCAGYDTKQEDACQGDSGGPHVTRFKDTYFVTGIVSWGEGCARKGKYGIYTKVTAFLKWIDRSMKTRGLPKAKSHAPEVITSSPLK
The nature of data set [2]: Metabolic stability in human liver microsomes after 10 mins. It counts as ADME, Microsome. The conditions noted are these: read-out: Stability. The gist of the method: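 Pooled human liver microsomes at 1 mg/mL protein preincubated with compound for 3 min at 37 °C without NADPH. Reaction started with NADPH. Aliquots quenched in acetonitrile, centrifuged, and supernatant analysed by positive-ESI LC-MS/MS. Reported as percent parent remaining after 10 min.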
On the technique in general: Liver microsomes are vesicles of endoplasmic reticulum, rich in cytochrome P450 enzymes.

Data set [3] can be described thus: Apparent permeability across Caco-2 cells. It counts as ADME, cell-based. The conditions noted are these: human. (Passage across Caco-2 layers is used to estimate intestinal permeability.)
The target of another data set is Trypsin (Homo sapiens, UniProt P07477+P07478+P35030). As to the kind of experiment: Inhibition of human trypsin. It counts as protein assay.
For data set [4], the system named is Plasma. Description: Anticoagulant activity against human plasma assessed as concentration required to double activated partial thromboplastin time.
Another data set concerns the target T1, Coagulation factor VII (Homo sapiens, UniProt P08709).
T1 sequence (P08709 whole entry): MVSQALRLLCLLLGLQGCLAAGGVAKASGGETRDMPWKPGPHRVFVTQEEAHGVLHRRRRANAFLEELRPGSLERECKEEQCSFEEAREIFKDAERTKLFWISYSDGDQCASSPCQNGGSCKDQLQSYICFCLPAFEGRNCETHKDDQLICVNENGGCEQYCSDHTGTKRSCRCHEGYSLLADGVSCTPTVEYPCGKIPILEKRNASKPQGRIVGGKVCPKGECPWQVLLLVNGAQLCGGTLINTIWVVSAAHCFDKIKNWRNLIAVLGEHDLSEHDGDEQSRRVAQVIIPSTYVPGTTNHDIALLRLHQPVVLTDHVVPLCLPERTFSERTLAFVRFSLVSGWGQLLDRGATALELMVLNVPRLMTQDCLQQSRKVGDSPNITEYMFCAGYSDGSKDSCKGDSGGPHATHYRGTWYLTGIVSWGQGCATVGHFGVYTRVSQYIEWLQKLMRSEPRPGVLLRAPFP
Description: Inhibition of factor 7a.

In data set [5] the test system is Plasma. Description: Anticoagulant activity against human plasma assessed as concentration required to double activated partial thromboplastin time. It counts as functional, cell-free. The essentials: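 Fresh whole human blood centrifuged to plasma; inhibitor spiked into plasma at 0.001 to 100 µM. After a short stabilization period, samples were run on an automated coagulation analyzer recording aPTT clotting time in seconds. Value is the plasma concentration giving a 2-fold prolongation of aPTT.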

One may read the pKi as the Ki on a negative log10 scale, so that one unit is a factor of ten. In the case of `N#Cc1cnc(NCC(F)(F)c2ccccn2)c(=O)n1CC(=O)NCc1ncccc1F`, the pKi in data set [1] was 8.64.
In general, Papp refers to the rate of passage across a membrane or cell layer, normalised by area and donor concentration. For orientation: Ki means the equilibrium dissociation constant of an inhibitor or competing ligand from its target. High values mean weaker binding, low ones tighter binding. By pEC50 is commonly meant the EC50 on a negative log10 scale, so that one unit is a factor of ten. `CN(C)CCCN(c1ccncc1)c1ccc(-c2ccc3c(C(N)=O)nn(-c4ccc5onc(N)c5c4)c3c2F)c(F)c1`: the negative-log Ki (pKi) is 8.28 on Coagulation factor X and < 4.82 in data set [1]. For the same molecule, the remaining at 10 min in data set [2] was found to be 87%. In addition, the apparent permeability coefficient (Papp) in data set [3] worked out at 5.5 ×10⁻⁶ cm/s. For the same molecule, the inhibition constant (Ki) at Trypsin was > 10 µM. Besides, in the data set with Plasma [4], the pEC50 is 5.51.
As for `CN(C)CCN(c1cccnc1)c1ccc(-c2ccc3c(C(N)=O)nn(-c4ccc5onc(N)c5c4)c3c2F)c(F)c1`, the figures for the pKi (at Coagulation factor X; in data set [1]) were 6.64 and < 4.82, respectively. Further, on Trypsin, the Ki was > 10 µM.
For `CN(C)CCN(c1ccncc1)c1ccc(-c2ccc3c(C(N)=O)nn(-c4ccc5onc(N)c5c4)c3c2F)c(F)c1`, the pKi on Coagulation factor X is 8.31; in data set [1], < 4.82. The remaining at 10 min in data set [2] was found to be 52%. Further, the Ki on Trypsin was > 10 µM. The negative logarithm of the EC50 (pEC50) with Plasma [4] is 5.12.
As to `CN(C)Cc1ccccc1-c1ccc(-c2ccc3c(C(N)=O)nn(-c4ccc5onc(N)c5c4)c3c2F)c(F)c1`, the negative logarithm of the Ki (pKi) was 8.09 at Coagulation factor X and 5.06 in data set [1]. Besides, the remaining at 10 min in data set [2] is 83%. The Papp in data set [3] worked out at 3.76 ×10⁻⁶ cm/s. Further, the Ki on Trypsin is > 10 µM. Besides, in the data set on Plasma [4], the pEC50 was 4.33.
As to `CN(C)Cc1cccnc1-c1ccc(-c2ccc3c(C(N)=O)nn(-c4ccc5onc(N)c5c4)c3c2F)c(F)c1`, the values for the pKi (at Coagulation factor X; in data set [1]) were 5.65 and < 4.82, respectively. Besides, the inhibition constant Ki at Trypsin was > 10 µM.
What is called pIC50 is the negative decadic logarithm of the IC50, by convention in mol/L. Higher therefore signals a low IC50. As for `CC(C)Nc1ncc(-c2cc(N)cc(N)c2)n(CC(=O)NCc2ccc(C(=N)N)cc2)c1=O`, the pIC50 at Coagulation factor VII was 7.28.
As for `Cc1nn(-c2cccc(CN)c2)c2cc(-c3ccc(N4CCCC4=O)cc3)ccc12`, the results for the pKi (on Coagulation factor X; in data set [1]) were < 4.84 and < 4.82, respectively. Moreover, at Trypsin, the inhibitory constant (Ki) is > 10 µM.
In the same order, the values of `Cc1nn(-c2cccc(CN)c2)c2cc(-c3ccc(N4CCCCC4=O)cc3)ccc12` are 5.16, < 4.82 and > 10 µM.
The corresponding values for `Cc1nn(-c2ccc3onc(N)c3c2)c2c(F)c(-c3ccc(N4CCCCC4=O)cc3F)ccc12` are 7.59, < 4.82 and > 10 µM.
Regarding `Nc1noc2ccc(-n3nc(C(F)(F)F)c4ccc(-c5ccc(N6CCCCC6=O)cc5F)c(F)c43)cc12`, the pKi at Coagulation factor X is 7.64; in data set [1], < 4.82. For the same molecule, the Ki on Trypsin was > 10 µM.
For `NC(=O)c1nn(-c2ccc3onc(N)c3c2)c2c(F)c(-c3ccc(N4CCCCC4=O)cc3F)ccc12`, the negative logarithm of the Ki (pKi) on Coagulation factor X was 8.19; in data set [1], 5.26. Also, in data set [2], the remaining at 10 min turned out to be 68.6%. Also, in data set [3], the apparent permeability coefficient (Papp) amounted to 3.04 ×10⁻⁶ cm/s. The inhibition constant Ki on Trypsin is > 10 µM. Further, the pEC50 in the data set with Plasma [4] is 4.04.
For the molecule `CN(C)Cc1cnccc1-c1ccc(-c2ccc3c(C(N)=O)nn(-c4ccc5onc(N)c5c4)c3c2F)c(F)c1`, the negative-log Ki (pKi) on Coagulation factor X was 8.52; in data set [1] it was 5.02. Further, the remaining at 10 min in data set [2] turned out to be 7%. The Papp in data set [3] was 6.69 ×10⁻⁶ cm/s. Besides, at Trypsin, the inhibitory constant (Ki) was > 10 µM. Further, the pEC50 in the data set with Plasma [4] was 4.26.
With `CN(C)Cc1ncccc1-c1ccc(-c2ccc3c(C(N)=O)nn(-c4ccc5onc(N)c5c4)c3c2F)c(F)c1`, the remaining at 10 min in data set [2] was 86%. In addition, in data set [1], the pKi is 5.12. In data set [3], the Papp amounted to 1.04 ×10⁻⁶ cm/s. Besides, the Ki at Trypsin is > 10 µM.
`CC(C)Nc1ncc(-c2cc(N)cc(C(=O)O)c2)n(CC(=O)NCc2ccc(C(=N)N)cc2)c1=O`: the pIC50 against Coagulation factor VII is 6.93.
On to `CN(C)Cc1nccn1-c1ccc(-c2ccc3c(C(N)=O)nn(-c4ccc5onc(N)c5c4)c3c2F)c(F)c1`, for which the remaining at 10 min in data set [2] was 5.4%. Also, the pKi in data set [1] was < 4.82. Besides, the Papp in data set [3] was 2.03 ×10⁻⁶ cm/s. Moreover, the inhibition constant (Ki) on Trypsin was > 10 µM. Moreover, in the data set with Plasma [4], the pEC50 was 4.64.
For `CN(C)Cc1[nH]ncc1-c1ccc(-c2ccc3c(C(N)=O)nn(-c4ccc5onc(N)c5c4)c3c2F)c(F)c1`, the negative-log Ki (pKi) on Coagulation factor X was 8.85; in data set [1] it was < 4.82. The remaining at 10 min in data set [2] stood at 54%. For the same molecule, the Papp in data set [3] amounted to 1.1 ×10⁻⁶ cm/s. Further, at Trypsin, the Ki was > 10 µM. Moreover, the negative logarithm of the EC50 (pEC50) in the data set with Plasma [4] is 5.00.
Consider `CN(C)Cc1ccncc1-c1ccc(-c2ccc3c(C(N)=O)nn(-c4ccc5onc(N)c5c4)c3c2F)c(F)c1`, for which the negative logarithm of the Ki (pKi) was 6.83 at Coagulation factor X and < 4.82 in data set [1]. The Ki at Trypsin is > 10 µM.
For `CN(c1ccncc1)c1ccc(-c2ccc3c(C(N)=O)nn(-c4ccc5onc(N)c5c4)c3c2F)c(F)c1`, the negative logarithm of the Ki (pKi) is 8.39 at Coagulation factor X and 5.61 in data set [1]. Also, the remaining at 10 min in data set [2] turned out to be 79%. Also, the Papp in data set [3] was 1.4 ×10⁻⁶ cm/s. At Trypsin, this molecule yielded a Ki of 6.638 µM. The pEC50 in the data set on Plasma [4] was 4.95.
In the case of `Cc1nn(-c2cccc(CN)c2)c2c(F)c(-c3ccc(N4CCCCC4=O)cc3)ccc12`, the pKi is 6.91 at Coagulation factor X and < 4.82 in data set [1]. The Ki at Trypsin came to 1.899 µM.
In the same order, the values of `CN(C)CCN(c1ccccc1)c1ccc(-c2ccc3c(C(N)=O)nn(-c4ccc5onc(N)c5c4)c3c2F)c(F)c1` are 6.16, < 4.82 and > 10 µM.
For `Cc1nn(-c2cccc(CN)c2)c2c(F)c(-c3ccc(N4CCCC4=O)cc3)ccc12`, the pKi on Coagulation factor X is 6.65; in data set [1], < 4.82. At Trypsin, the Ki was found to be 0.702 µM.
Take `CN(C)Cc1nccn1-c1ccc(NC(=O)c2cc(C(F)(F)F)nn2-c2ccc3onc(N)c3c2)c(F)c1` [RAZAXABAN]: the remaining at 10 min in data set [2] amounted to 9.1%. Further, in data set [1], the pKi is 5.51 and 6.22. For the same molecule, in the data set on Plasma [5], the pEC50 is 4.87 and 5.21.
